From ChEMBL document CHEMBL3272302, “Synthesis and evaluation of alpha-hydroxythiol esters as antitumor agents and glyoxalase I inhibitors” (J Med Chem, 1977)

What was measured:
L1210 [1] = test: Antitumor activity against mouse L1210 cells allografted in BDF1 mouse assessed as increase in host survival days at 100 mg/kg, ip administered on day 2 and 6 relative to control; type: functional; conditions: route intraperitoneal
How it was run: (§1)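 L1210 lymphoid leukemia cells were implanted ip in BDF1 mice on day 0. Compounds were given ip as suspensions in saline, saline with Tween 80, or Klucel (hydroxypropylcellulose). Injections were repeated every fourth day at the same dose. Groups had three or six mice, and controls received vehicle only. The read-out was mean survival time in days for treated and control animals.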

[2] = biological target: Lactoylglutathione lyase (Saccharomyces cerevisiae); test: Competitive inhibition of yeast glyoxalase-1 using methylglyoxal and glutathione as substrate by Lineweaver-Burk plot analysis
L1210 [3] = test: Antitumor activity against mouse L1210 cells allografted in BDF1 mouse assessed as increase in host survival time at 100 mg/kg, ip administered on day 2 and 6 relative to control; type: functional; conditions: route intraperitoneal
How it was run: (§2)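 BDF1 mice received ip L1210 lymphoid leukemia cells on day 0. Compounds were then given ip in saline, saline/Tween 80, or Klucel vehicle, repeated every fourth day at a fixed dose from the 400, 200, 100 mg/kg series. Assays used three or six mice, with vehicle-treated controls. T/C % is treated over control mean survival time, expressed as percent.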

[4] = biological target: Lactoylglutathione lyase (Saccharomyces cerevisiae); test: Inhibition of yeast glyoxalase-1 using methylglyoxal and glutathione as substrate; conditions: read-out: I50
Mus musculus [5] = test: Toxicity in BDF1 mouse allografted with mouse L1210 cells at 100 mg/kg, ip administered on day 2 and 6; type: organism-based; set-up: dose 100 mg/kg, route intraperitoneal; conditions: in vivo
How it was run: (§3)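 BDF1 mice implanted ip on day 0 with L1210 lymphoid leukemia cells. Compound given ip as a suspension in saline, saline with Tween 80, or Klucel (HPC), with injections every fourth day. Multiple dose levels 400, 200 and 100 mg/kg; three- or six-mouse groups. Toxicity scored as survivors per animals started, recorded on day 5.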

Mus musculus [6] = test: Toxicity in BDF1 mouse allografted with mouse L1210 cells at 200 mg/kg, ip administered on day 2 and 6; type: organism-based; set-up: dose 200 mg/kg, route intraperitoneal; conditions: in vivo; how it was run: as §3
L1210 [7] = test: Antitumor activity against mouse L1210 cells allografted in BDF1 mouse assessed as increase in host survival time at 200 mg/kg, ip administered on day 2 and 6 relative to control; type: functional; conditions: route intraperitoneal; how it was run: as §2
L1210 [8] = test: Antitumor activity against mouse L1210 cells allografted in BDF1 mouse assessed as increase in host survival days at 200 mg/kg, ip administered on day 2 and 6 relative to control; type: functional; conditions: route intraperitoneal; how it was run: as §1
L1210 [9] = test: Antitumor activity against mouse L1210 cells allografted in BDF1 mouse assessed as increase in host survival days at 100 mg/kg, ip administered on day 1 relative to control; type: functional; conditions: route intraperitoneal
L1210 [10] = test: Antitumor activity against mouse L1210 cells allografted in BDF1 mouse assessed as increase in host survival time at 100 mg/kg, ip administered on day 1 relative to control; type: functional; conditions: route intraperitoneal
Mus musculus [11] = test: Toxicity in BDF1 mouse allografted with mouse L1210 cells at 100 mg/kg, ip administered on day 1; type: organism-based; set-up: dose 100 mg/kg, route intraperitoneal; conditions: in vivo; how it was run: as §3
Mus musculus [12] = test: Toxicity in BDF1 mouse allografted with mouse L1210 cells at 200 mg/kg, ip administered on day 1, 5, and 9; type: organism-based; set-up: dose 200 mg/kg, route intraperitoneal; conditions: in vivo; how it was run: as §3
L1210 [13] = test: Antitumor activity against mouse L1210 cells allografted in BDF1 mouse assessed as increase in host survival days at 200 mg/kg, ip administered on day 1, 5, and 9 relative to control; type: functional; conditions: route intraperitoneal; how it was run: as §1
L1210 [14] = test: Antitumor activity against mouse L1210 cells allografted in BDF1 mouse assessed as increase in host survival time at 200 mg/kg, ip administered on day 1, 5, and 9 relative to control; type: functional; conditions: route intraperitoneal; how it was run: as §2
L1210 [15] = test: Antitumor activity against mouse L1210 cells allografted in BDF1 mouse assessed as increase in host survival time at 100 mg/kg, ip administered on day 1, 5, and 9 relative to control; type: functional; conditions: route intraperitoneal; how it was run: as §2
Mus musculus [16] = test: Toxicity in BDF1 mouse allografted with mouse L1210 cells at 100 mg/kg, ip administered on day 1, 5, and 9; type: organism-based; set-up: dose 100 mg/kg, route intraperitoneal; conditions: in vivo; how it was run: as §3
L1210 [17] = test: Antitumor activity against mouse L1210 cells allografted in BDF1 mouse assessed as increase in host survival days at 100 mg/kg, ip administered on day 1, 5, and 9 relative to control; type: functional; conditions: route intraperitoneal; how it was run: as §1
L1210 [18] = test: Antitumor activity against mouse L1210 cells allografted in BDF1 mouse assessed as increase in host survival days at 400 mg/kg, ip administered on day 1 relative to control; type: functional; conditions: route intraperitoneal
Mus musculus [19] = test: Toxicity in BDF1 mouse allografted with mouse L1210 cells at 400 mg/kg, ip administered on day 1; type: organism-based; set-up: dose 400 mg/kg, route intraperitoneal; conditions: in vivo; how it was run: as §3
L1210 [20] = test: Antitumor activity against mouse L1210 cells allografted in BDF1 mouse assessed as increase in host survival time at 400 mg/kg, ip administered on day 1 relative to control; type: functional; conditions: route intraperitoneal

SMILES: CCCCSC(=O)C(C)O (stereo not given)
- T/C (L1210 [1]): 99%
- Ki [2]: 12.9 mM
- Time (L1210 [3]): 10 days
- IC50 [4]: 16.5 mM
- Activity (Mus musculus [5]): Toxic

SMILES: CC(O)C(=O)SCc1ccccc1 (stereo not given)
- Activity (Mus musculus [6]): Toxic
- Time (L1210 [7]): 10.3 days
- Ki [2]: 5.5 mM
- T/C (L1210 [8]): 98%
- IC50 [4]: 7.1 mM

SMILES: CCCCSC(=O)C(O)c1ccccc1 (stereo not given)
- T/C (L1210 [9]): 105%
- Ki [2]: 29.6 mM
- IC50 [4]: 37.8 mM
- Time (L1210 [10]): 9.8 days
- Activity (Mus musculus [11]): Toxic

SMILES: O=C(SCc1ccccc1)C(O)c1ccccc1 (stereo not given)
- Activity (Mus musculus [12]): Toxic
- Ki [2]: 6.3 mM
- IC50 [4]: 8.1 mM
- T/C (L1210 [13]): 100%
- Time (L1210 [14]): 10.7 days

SMILES: COC(=O)CSC(=O)C(O)c1ccccc1 (stereo not given)
- Activity (Mus musculus [12]): Toxic
- Ki [2]: 8.2 mM
- IC50 [4]: 10.5 mM
- T/C (L1210 [13]): 103%
- Time (L1210 [14]): 10.5 days

SMILES: CCCCOC(=O)CSC(=O)C(O)c1ccccc1 (stereo not given)
- Time (L1210 [15]): 10.2 days
- Ki [2]: 34.7 mM
- Activity (Mus musculus [16]): Toxic
- IC50 [4]: 44.5 mM
- T/C (L1210 [17]): 105%

SMILES: COC(=O)CCSC(=O)C(O)c1ccccc1 (stereo not given)
- T/C (L1210 [18]): 105%
- Ki [2]: 38.6 mM
- Activity (Mus musculus [19]): Toxic
- IC50 [4]: 49.6 mM
- Time (L1210 [20]): 9.8 days
